Test results taken from article PMC9420430 (Current Research in Immunology, 2022).
Where two headings read alike, the source gives them in different places. Each block holds one compound with its values, some of them ahead of it.

Assays:
HLA-A*02:01 [1] = molecular target: T1, HLA-A*02:01 (Homo sapiens, UniProt P04439, D140Y/D185E/D98H/E176V/E277Q/G131W/G231S/I119V/I121R/I166T/I218V/L300P/L318F/N151K/N90K/P208A/P217A/Q86G/Q94H/R138H/R169H/T345S); format: binding; conditions: for peptide exchange (in words): NA9 for NV9-FITC on A2, 25 °C
A2/NA9 = experiment: Thermal stability by nanoscale differential scanning fluorimetry, A2/NA9; set-up: species or system human; conditions: for destabilization of A2 complex (in words): ethanediol, 20% DMSO, Table S5
Summary of the method: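 Refolded, SEC-purified HLA-A2/peptide complex, 4 µM in citrate-phosphate buffer pH 7.6 (187.3 mM Na₂HPO₄, 6.35 mM citric acid). Mixed 1:1 with solvent or dipeptide at 2x test concentration in the same buffer, giving 2 µM complex. nanoDSF in capillaries: ex 280 nm, em 330 and 350 nm, ramp 1.0 °C/min from 15 or 20 °C to 80 °C.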

[2] = molecular target: disulfide-stabilized HLA-A*02:01 (Y84C/A139C) (Homo sapiens, UniProt P04439, D140Y/D185E/D98H/E176V/E277Q/G131W/G231S/I119V/I121R/I166T/I218V/L300P/L318F/N151K/N90K/P208A/P217A/Q86G/Q94H/R138H/R169H/T345S/A163C/Y108C); format: binding
[3] = molecular target: disulfide-stabilized HLA-A*02:01 (Y84C/A139C) / beta-2 microglobulin, peptide-free (human); experiment: fluorescence polarisation
A2/IV9 = experiment: Thermal stability by nanoscale differential scanning fluorimetry, A2/IV9; set-up: species or system human; conditions: no reagent
HLA-A*02:01 [4] = molecular target: T1, HLA-A*02:01; format: binding
HLA-A*24:02 = HLA-A*24:02 (Homo sapiens, UniProt P04439, D101N/D140Y/D185E/E176V/E190D/F33S/G103R/G107R/I119L/I121M/I306V/K335N/L105A/L180Q/L300P/N151K/N90K/Q86E/Q94H/R106L/R138H/R89G/T104I/T345S/V100E/W191G/Y123F); format: binding; conditions: pre-bound TLn9, ethanol vs 10 mM GF, 25 °C
Summary of the method: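 Complex (300 nM final) preincubated 15 min with the test compound or 10 mM dipeptide in 50 mM HEPES, 150 mM NaCl, pH 7.5. FITC-labeled incoming peptide added at 100 nM final. Exchange followed in real time by fluorescence anisotropy (ex 494 nm, em 517 nm) at 25 °C.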

HLA-B*07:02 = HLA-B*07:02 (Homo sapiens, UniProt P01889); format: binding; conditions: pre-bound APGIRDHESA
H-2K^b = H-2K^b (Mus musculus, UniProt P01901); format: binding, murine; conditions: pre-bound FAPGNYPAL
β2m = experiment: Thermal stability by nanoscale differential scanning fluorimetry, β2m; set-up: species or system human
A2/NV9 = experiment: Thermal stability by nanoscale differential scanning fluorimetry, A2/NV9; set-up: species or system human; conditions: no reagent

Compound: CCCO [1-propanol]
- peptide exchange (in words) (HLA-A*02:01 [1]): ineffective

Compound: NLVPK_(TAMRA)VATA (peptide)
- fold acceleration of dissociation by 20% ethanol (against no ethanol) [3]: 6 fold

Compound: CO [MeOH, Methanol]
- peptide exchange (in words) (HLA-A*02:01 [1]): 20% methanol was only slightly slower

Compound: ILKEPVHGV [IV9]
- Tm of complex compared to β2m alone (in words) (A2/IV9): not significantly different from those of β2m alone

Compound: C[S+](C)[O-] [DMSO, Dimethylsulfoxide]
- destabilization of A2 complex (in words) (A2/NA9): destabilizes to an extent similar to 10% ethanol

Compound: NLVPMVATV [NV9]
- Tm of complex compared to β2m alone (in words) (A2/NV9): not significantly different from those of β2m alone

Further lines, with some results ahead:

- peptide exchange (in words) (HLA-A*02:01 [1]): enhanced exchange only to a minor extent
- destabilization of A2 complex (in words) (A2/NA9): destabilizes A2 only slightly
Compound: OCCO [EDO, 1,2-Ethanediol]

- acceleration of dissociation by 20% ethanol [2]: about six-fold
Compound: NLVPKTAMRAVATA [NA9-TAM]

- peptide exchange (in words) (HLA-A*02:01 [1]): ineffective
Compound: CCC(C)O (stereo not shown) [2-butanol]

- lower endpoint anisotropy with temperature increase (in words) (HLA-A*02:01 [1]; 20% ethanol, 25, 32, 37 °C, less A2 available to bind the incoming peptide): especially dramatic
- peptide exchange (in words) (HLA-A*02:01 [4]): considerably less than that of 10 mM GM
- peptide exchange (in words) (HLA-A*24:02): dramatically superior to the dipeptide
- peptide exchange (in words) (HLA-B*07:02): also catalyzes exchange
- peptide exchange (in words) (H-2K^b): also catalyzes exchange
- ΔTm (A2/NA9; A2/NA9, 20% ethanol vs no reagent): −16.7 °C
- Tm (β2m; 20% solvent, β2m alone, citrate-phosphate buffer pH 7.6, 1.0 °C/min): 45 °C
- ΔTm (β2m; β2m, 20% solvent vs no reagent): −20.5 °C
Compound: CCO [EtOH, Ethanol]
- peptide exchange (in words) (HLA-A*02:01 [1]): 10% ethanol showed an acceleration similar to the dipeptide
